What was measured:
NCI-H187 = assay: Cytotoxicity against human NCI-H187 cells after 72 hrs by SRB assay; type: functional, cell-based; settings: NCI-H187, 72 h
Outline: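 Small cell lung cancer NCI-H187 cells exposed at 37 °C for 72 h, then sulforhodamine B added for read-out; IC50 given in µg/mL; ellipticine as reference substance.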

[1] = test system: Mycobacterium tuberculosis; assay: Antitubercular activity against Mycobacterium tuberculosis H37Ra; type: functional
Outline: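 Microplate alamar blue assay with M. tuberculosis H37Ra as test organism; MIC recorded in µg/mL; isoniazid and kanamycin sulfate served as reference drugs.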

Structure (SMILES) | IC50 (NCI-H187) [µg/mL] | MIC [1] [µg/mL]
COC(=O)[C@@]1(C)CC(=O)C=C2[C@@]3(C)C=C(c4ccoc4)O[C@]21CC[C@H]3C | < 5 | < 12.5
C[C@@H]1CCC2=C(C[C@H]3C[C@]2(C)C(=O)O3)[C@@]1(C)CC(=O)c1ccoc1 | < 5 | < 12.5
C[C@@H]1CCC2=C(C[C@H]3C[C@]2(C)C(=O)O3)[C@@]1(C)CCc1ccoc1 | < 5 | < 12.5
C[C@@H]1CCC2=C(CCC[C@]2(C)C(=O)O)[C@@]1(C)CCc1ccoc1 | < 5 | < 12.5
